# Measured values pooled from the literature.
# Each line is one published result; the experiments were not run side by side.
# Effect on: metabolic stability
# Host: human
SMILES,sample,tested at,pH,half-life [min]
Cc1ncc2n1-c1ccc(Cl)cc1C(c1ccccc1F)=NC2,hepatocytes,,,92.6
O=c1c2cc(Cl)c(CO)cc2[nH]c(=S)n1Cc1cncnc1,liver microsomes,1 µM,pH 7.4,71.8
Cc1[nH]c(C)c(S(=O)(=O)Nc2ccc(S(F)(F)(F)(F)F)cc2)c1C(=O)N1CCC(F)(F)C1,liver microsomes,,,26.3
CC(C)CC(=O)OC[C@H]1O[C@@](C#N)(c2ccc3c(N)ncnn23)[C@H](O)[C@@H]1O,hepatocytes,,,< 4.36
Cc1[nH]c(C)c(S(=O)(=O)Nc2ccc(S(=O)(=O)F)c(Cl)c2)c1C(=O)N1CCC(F)(F)C1,liver microsomes,,,22
CC(c1cncnc1)n1c(=S)[nH]c2ccc(Cl)cc2c1=O (stereo not shown),liver microsomes,1 µM,pH 7.4,> 186
O=c1[nH]c2ccccc2n1C1CCN(CCCC(c2ccc(F)cc2)c2ccc(F)cc2)CC1,liver microsomes,100 ng/mL,,201
C[C@]12CC[C@H]3[C@@H](CCC4=CC(=O)CC[C@@]43C)[C@@H]1CC[C@@H]2O,liver microsomes,,,21.7
C#Cc1nc(C(=O)N2CCC(NC(=O)c3cnc(-c4ccccc4)s3)(c3nc4ccccc4n3C)CC2)cs1,liver microsomes,,,~20
CC(=O)c1c(C)c2cnc(Nc3ccc(C4CCN(CCS(C)(=O)=O)CC4)cn3)nc2n(C2CCCC2)c1=O,liver S9,,,85.6
